ChEMBL document CHEMBL1152488, “Synthesis and evaluation of pyrido[1,2-a]pyrimidines as inhibitors of nitric oxide synthases” (Eur J Med Chem, 2009)
Calls of active or inactive are those of the source. The rule behind the calls is not given here.

Experiments:
Nitric oxide synthase 3 = target: T1, Nitric oxide synthase 3 (Bos taurus, UniProt P29473); test: Inhibition of bovine recombinant eNOS expressed in Escherichia coli assessed as conversion of [gamma-14C]L-arginine to [14C]L-citrulline by radioactive assay
T1 sequence (P29473 whole entry): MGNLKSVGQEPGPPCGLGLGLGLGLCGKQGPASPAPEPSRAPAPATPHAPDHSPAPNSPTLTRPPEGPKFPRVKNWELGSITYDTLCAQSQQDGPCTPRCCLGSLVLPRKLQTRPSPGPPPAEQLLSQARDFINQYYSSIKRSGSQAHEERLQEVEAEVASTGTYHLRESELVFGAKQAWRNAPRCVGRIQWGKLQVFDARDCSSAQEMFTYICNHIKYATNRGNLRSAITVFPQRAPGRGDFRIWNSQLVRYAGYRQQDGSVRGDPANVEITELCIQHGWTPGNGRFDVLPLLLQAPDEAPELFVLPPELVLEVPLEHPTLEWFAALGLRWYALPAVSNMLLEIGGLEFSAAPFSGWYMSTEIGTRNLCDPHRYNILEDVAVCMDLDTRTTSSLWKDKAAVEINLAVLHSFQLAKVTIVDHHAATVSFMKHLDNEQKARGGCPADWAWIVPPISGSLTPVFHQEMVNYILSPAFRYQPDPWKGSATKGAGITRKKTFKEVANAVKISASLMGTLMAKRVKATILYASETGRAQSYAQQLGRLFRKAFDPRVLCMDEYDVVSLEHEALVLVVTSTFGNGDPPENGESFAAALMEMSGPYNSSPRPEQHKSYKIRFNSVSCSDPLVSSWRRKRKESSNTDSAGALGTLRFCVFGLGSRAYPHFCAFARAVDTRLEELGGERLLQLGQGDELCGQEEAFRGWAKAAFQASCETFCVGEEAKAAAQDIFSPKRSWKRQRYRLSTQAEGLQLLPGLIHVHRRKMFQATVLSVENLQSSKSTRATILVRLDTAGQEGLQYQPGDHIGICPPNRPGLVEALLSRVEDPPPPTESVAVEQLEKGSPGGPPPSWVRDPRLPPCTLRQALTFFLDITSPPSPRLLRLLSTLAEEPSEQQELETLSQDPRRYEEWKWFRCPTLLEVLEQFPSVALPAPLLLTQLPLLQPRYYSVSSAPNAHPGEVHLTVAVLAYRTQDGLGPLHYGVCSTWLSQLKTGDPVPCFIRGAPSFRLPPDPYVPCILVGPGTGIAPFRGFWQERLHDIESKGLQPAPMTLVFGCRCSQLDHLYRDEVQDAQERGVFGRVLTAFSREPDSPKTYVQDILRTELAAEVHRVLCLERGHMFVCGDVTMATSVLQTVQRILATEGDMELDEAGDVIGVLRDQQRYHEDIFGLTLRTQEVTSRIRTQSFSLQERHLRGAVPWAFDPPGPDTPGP
In short: (§1)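 CaCl2/CaM present for nNOS (S. cerevisiae) and eNOS (E. coli) but omitted for iNOS (E. coli). Citrulline separated by Dowex cation exchange, then scintillation counting.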

Nitric oxide synthase 1 = Nitric oxide synthase 1 (Rattus norvegicus, UniProt P29476); test: Inhibition of rat recombinant nNOS expressed in Saccharomyces cerevisiae assessed as conversion of [gamma-14C]L-arginine to [14C]L-citrulline by radioactive assay; in short: as §1
[1] = Dissociation constant, pKa of the compound; format: physicochemical
In short: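 UV spectrophotometric titration. Compound dissolved in 10% aqueous methanol, then mixed 1:1 with NaOH (0.002–6 M) and 1 M HCl to a final 150 µM. Absorbance read at 312 nm across the pH series.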

[2] = target: T2, Nitric oxide synthase, inducible (Mus musculus, UniProt P29477); test: Inhibition of mouse recombinant iNOS expressed in Escherichia coli assessed as NADPH consumption after 2 mins by spectrophotometry
T2 sequence (P29477 whole entry): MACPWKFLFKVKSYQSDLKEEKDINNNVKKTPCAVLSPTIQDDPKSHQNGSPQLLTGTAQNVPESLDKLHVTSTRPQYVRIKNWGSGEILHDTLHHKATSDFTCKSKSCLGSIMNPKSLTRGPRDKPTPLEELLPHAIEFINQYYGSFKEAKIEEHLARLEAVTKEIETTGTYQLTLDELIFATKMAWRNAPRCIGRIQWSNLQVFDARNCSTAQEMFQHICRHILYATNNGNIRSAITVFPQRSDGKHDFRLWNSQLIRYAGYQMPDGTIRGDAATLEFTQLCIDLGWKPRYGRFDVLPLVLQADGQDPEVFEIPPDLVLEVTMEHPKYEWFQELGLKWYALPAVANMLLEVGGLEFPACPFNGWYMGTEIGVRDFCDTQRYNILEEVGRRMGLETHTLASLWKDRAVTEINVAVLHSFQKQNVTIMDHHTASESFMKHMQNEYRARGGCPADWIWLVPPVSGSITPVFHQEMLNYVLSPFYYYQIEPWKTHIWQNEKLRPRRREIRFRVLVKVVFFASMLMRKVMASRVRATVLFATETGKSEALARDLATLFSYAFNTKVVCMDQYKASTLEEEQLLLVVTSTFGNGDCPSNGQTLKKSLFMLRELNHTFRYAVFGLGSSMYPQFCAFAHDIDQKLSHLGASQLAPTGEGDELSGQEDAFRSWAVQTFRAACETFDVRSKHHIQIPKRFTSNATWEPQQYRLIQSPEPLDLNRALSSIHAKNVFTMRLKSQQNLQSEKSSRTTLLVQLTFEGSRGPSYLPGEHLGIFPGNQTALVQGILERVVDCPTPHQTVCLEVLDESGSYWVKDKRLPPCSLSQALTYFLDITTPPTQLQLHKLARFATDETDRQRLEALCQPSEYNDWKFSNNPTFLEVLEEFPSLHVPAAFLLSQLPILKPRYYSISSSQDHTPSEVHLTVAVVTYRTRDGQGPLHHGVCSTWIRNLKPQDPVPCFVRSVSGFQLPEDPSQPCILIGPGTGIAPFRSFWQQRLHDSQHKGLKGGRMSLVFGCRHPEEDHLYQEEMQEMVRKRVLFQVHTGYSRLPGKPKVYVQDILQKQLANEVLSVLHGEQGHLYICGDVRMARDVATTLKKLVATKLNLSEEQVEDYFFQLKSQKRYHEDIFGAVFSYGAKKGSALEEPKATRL
In short: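 Murine iNOS from E. coli (15–50 nM final) in 50 mM Hepes pH 7.4 with 5 mM DTT, 100 µM CaCl2, 200 µM NADPH, 10 µM H4B, 100 µM L-arginine and 100 µM compound. Cofactors and compound preincubated 2 min at 37 °C, enzyme added, and A340 followed for 3 min (ε 6.2 mM-1 cm-1). Given as % of 1% DMSO control NADPH oxidase rate.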

[3] = target: T2, Nitric oxide synthase, inducible; test: Inhibition of mouse iNOS expressed in insect Sf9 cells by competitive binding assay
[4] = target: T3, Nitric oxide synthase, inducible (Mus musculus) (UniProt P29477); test: Inhibition of mouse iNOS expressed in insect Sf9 cells at 1 mM preincubated for 15 mins followed by compound dilution
T3 sequence (whole entry): T2 sequence (P29477 whole entry)

[5] = target: T2, Nitric oxide synthase, inducible; test: Inhibition of mouse recombinant iNOS expressed in Escherichia coli assessed as conversion of [14C]L-arginine to [14C]L-citrulline by radioactive assay

Chain of Nitric oxide synthase 1 (P29476 whole entry): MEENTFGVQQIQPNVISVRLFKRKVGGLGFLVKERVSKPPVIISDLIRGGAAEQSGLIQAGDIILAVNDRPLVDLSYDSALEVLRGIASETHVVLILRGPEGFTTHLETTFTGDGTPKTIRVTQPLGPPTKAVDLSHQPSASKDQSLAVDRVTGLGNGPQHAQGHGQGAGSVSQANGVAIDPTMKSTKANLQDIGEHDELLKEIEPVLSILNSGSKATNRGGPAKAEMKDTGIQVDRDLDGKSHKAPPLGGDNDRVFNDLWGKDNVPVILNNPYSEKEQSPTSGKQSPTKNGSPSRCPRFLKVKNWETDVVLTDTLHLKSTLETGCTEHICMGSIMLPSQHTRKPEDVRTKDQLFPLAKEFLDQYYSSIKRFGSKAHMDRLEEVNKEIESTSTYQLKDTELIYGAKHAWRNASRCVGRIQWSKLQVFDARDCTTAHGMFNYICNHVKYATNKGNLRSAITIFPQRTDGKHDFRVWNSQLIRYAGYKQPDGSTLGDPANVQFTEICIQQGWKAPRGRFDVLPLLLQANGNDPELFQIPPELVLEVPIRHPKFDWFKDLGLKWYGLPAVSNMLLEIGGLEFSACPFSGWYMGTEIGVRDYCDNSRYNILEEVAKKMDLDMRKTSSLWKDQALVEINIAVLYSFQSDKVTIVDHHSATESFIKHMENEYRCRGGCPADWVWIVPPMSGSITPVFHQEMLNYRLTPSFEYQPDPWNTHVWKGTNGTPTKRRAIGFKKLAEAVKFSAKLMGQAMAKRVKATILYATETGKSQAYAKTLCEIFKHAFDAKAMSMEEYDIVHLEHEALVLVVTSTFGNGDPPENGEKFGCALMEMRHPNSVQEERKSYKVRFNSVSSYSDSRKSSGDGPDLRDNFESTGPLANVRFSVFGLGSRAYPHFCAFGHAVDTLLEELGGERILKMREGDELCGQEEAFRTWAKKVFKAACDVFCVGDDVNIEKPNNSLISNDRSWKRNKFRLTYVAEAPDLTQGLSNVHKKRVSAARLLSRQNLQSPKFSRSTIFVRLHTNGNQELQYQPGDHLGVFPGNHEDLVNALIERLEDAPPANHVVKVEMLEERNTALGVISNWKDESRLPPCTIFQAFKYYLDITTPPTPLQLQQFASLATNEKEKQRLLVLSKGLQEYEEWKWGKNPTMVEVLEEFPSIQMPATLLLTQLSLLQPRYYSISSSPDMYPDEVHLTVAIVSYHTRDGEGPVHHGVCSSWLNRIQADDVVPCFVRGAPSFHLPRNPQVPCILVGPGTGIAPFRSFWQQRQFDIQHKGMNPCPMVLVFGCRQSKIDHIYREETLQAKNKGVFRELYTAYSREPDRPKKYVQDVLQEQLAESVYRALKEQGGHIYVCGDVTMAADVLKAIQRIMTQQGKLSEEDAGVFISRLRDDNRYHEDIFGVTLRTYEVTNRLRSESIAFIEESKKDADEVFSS

Row | Structure (SMILES) | IC50 (Nitric oxide synthase 3) | IC50 (Nitric oxide synthase 1) | Ki [3] | also measured
1 | CC1=CC2=NCC(C(=O)c3ccc(-c4ccc(Br)cc4)cc3)CN2C(C)=C1 (stereo not given) | 188 µM | – | – | –
2 | CC1=CC2=NCC(C(=O)c3ccc4cc(C)ccc4c3)CN2C(C)=C1.[O-][Cl+3]([O-])([O-])O (stereo not given) | 53 µM | 60 µM | – | –
3 | CC1=CC2=NCC(C(=O)c3ccc(OCc4ccc(Cl)cc4)cc3)CN2C=C1.[O-][Cl+3]([O-])([O-])O (stereo not given) | 12 µM | – | – | –
4 | O=C(c1ccc(Br)cc1)C1CN=C2C=CC=CN2C1 (stereo not given) | – | – | – | pKa [1]: 12.4
5 | CC1=CC2=NCC(C(=O)c3ccc(-c4ccc(C#N)cc4)cc3)CN2C=C1.Cl (stereo not given) | 12 µM | 128 µM | – | IC50 [2]: 11 µM
6 | COc1ccc(-c2ccc(C(=O)C3CN=C4C=C(C)C=CN4C3)cc2)cc1.Cl (stereo not given) | 60 µM | 87 µM | 15 µM | –
7 | CC1=CC2=NCC(C(=O)c3ccc(-c4ccc(Br)cc4)cc3)CN2C=C1.[O-][Cl+3]([O-])([O-])O (stereo not given) | – | – | 14 µM | Activity [4]: inactive; IC50 [5]: 28 µM
8 | CC1=CC2=NCC(C(=O)c3ccc4cc(C)ccc4c3)CN2C=C1.[O-][Cl+3]([O-])([O-])O (stereo not given) | – | – | 23 µM | –
